Series [1] deals with T1, Amine oxidase [flavin-containing] B (Rattus norvegicus, UniProt P19643).
T1 sequence (P19643 whole entry): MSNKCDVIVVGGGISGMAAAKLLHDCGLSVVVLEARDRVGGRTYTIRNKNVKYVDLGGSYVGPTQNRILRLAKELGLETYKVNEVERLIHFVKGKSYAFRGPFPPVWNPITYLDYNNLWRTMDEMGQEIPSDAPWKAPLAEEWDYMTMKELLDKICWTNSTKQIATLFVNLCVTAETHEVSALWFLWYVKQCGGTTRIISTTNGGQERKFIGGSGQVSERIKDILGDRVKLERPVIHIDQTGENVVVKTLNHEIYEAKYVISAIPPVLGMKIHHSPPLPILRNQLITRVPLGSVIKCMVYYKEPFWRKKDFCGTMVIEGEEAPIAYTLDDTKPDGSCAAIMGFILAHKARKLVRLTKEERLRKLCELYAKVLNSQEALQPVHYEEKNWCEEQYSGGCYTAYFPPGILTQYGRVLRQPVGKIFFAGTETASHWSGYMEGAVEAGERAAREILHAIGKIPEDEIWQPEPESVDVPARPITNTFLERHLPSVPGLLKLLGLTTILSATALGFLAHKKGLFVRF
The experiment in a line: Inhibitory activity against rat brain mitochondrial Monoamine oxidase B at 10 uM. The essentials: (§1)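 Rat brain mitochondrial MAO extract preincubated with inhibitor 15 min at 37 °C in 50 mM potassium phosphate pH 7.4. [14C]phenethylamine added at 10 μM final, then 20 min incubation. Pargyline 2 mM blanks. Stopped with HCl, products extracted into ethyl acetate/toluene and counted radiometrically. Triplicates; IC50 from mean % inhibition vs log concentration.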

The target in series [2] is T2, Amine oxidase [flavin-containing] A (Rattus norvegicus, UniProt P21396).
T2 sequence (P21396 whole entry): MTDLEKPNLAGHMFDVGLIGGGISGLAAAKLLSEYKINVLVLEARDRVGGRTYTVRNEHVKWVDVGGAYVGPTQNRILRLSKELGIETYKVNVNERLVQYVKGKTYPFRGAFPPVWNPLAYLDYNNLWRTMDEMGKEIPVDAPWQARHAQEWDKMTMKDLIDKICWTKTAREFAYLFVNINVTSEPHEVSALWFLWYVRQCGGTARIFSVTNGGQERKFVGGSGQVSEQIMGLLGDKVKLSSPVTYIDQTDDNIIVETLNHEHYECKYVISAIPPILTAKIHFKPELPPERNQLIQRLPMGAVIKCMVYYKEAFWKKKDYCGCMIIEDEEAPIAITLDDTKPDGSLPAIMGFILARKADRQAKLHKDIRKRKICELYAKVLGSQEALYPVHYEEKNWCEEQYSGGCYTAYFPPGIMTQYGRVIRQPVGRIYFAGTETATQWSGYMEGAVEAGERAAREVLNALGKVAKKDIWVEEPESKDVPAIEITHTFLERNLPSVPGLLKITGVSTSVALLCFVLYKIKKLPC
Description: Inhibitory concentration against rat brain mitochondrial monoamine oxidase A. The essentials:
(§2)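 Rat brain mitochondrial MAO extract preincubated with inhibitor 15 min at 37 °C in 50 mM potassium phosphate pH 7.4. [3H]serotonin added at 0.2 μM final, then 20 min incubation. Pargyline 2 mM blanks. Stopped with HCl, products extracted into ethyl acetate/toluene and counted radiometrically. Triplicates; IC50 from mean % inhibition vs log concentration.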

The target in series [3] is T2, Amine oxidase [flavin-containing] A. Description: Inhibition of the enzyme Monoamine oxidase A which was not completely reverserved after 24 hr of dialysis. The essentials:
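Reversibility: MAO extract preincubated with or without inhibitor 15 min at 37 °C, in duplicate, then dialysed 24 h at 4 °C with shaking against 0.1 M potassium phosphate pH 7.4, 5% sucrose, 1 mM dithiothreitol, buffer changed ca. 3 and 19 h. Undialysed portions held at 4 °C; both assayed together for MAO activity.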

Series [4] deals with T1, Amine oxidase [flavin-containing] B. The experiment in a line: Inhibitory activity against rat brain mitochondrial Monoamine oxidase B at 0.1 uM. The essentials: as §1
Series [5] addresses T2, Amine oxidase [flavin-containing] A. Description: Inhibitory concentration against rat brain mitochondrial Monoamine oxidase A at 1 uM. The procedure, abridged: as §2
Series [6] deals with T1, Amine oxidase [flavin-containing] B. Description: Inhibitory activity against rat brain mitochondrial Monoamine oxidase B at 1 uM. The essentials: as §1
Series [7] has the same target. Description: Inhibitory activity against rat brain mitochondrial Monoamine oxidase B. The essentials:
as §1

The target is the same in series [8]. The experiment in a line: Inhibitory activity against rat brain mitochondrial Monoamine oxidase B at < 1 uM. The essentials: as §1
Series [9] concerns the target T2, Amine oxidase [flavin-containing] A. Description: Inhibitory concentration against rat brain mitochondrial Monoamine oxidase A at 10 uM. The procedure, abridged: as §2
The target is the same in series [10]. Description: Inhibitory concentration against rat brain mitochondrial Monoamine oxidase A at <1 uM. The essentials:
as §2

The target is the same in series [11]. Description: Inhibition of the enzyme Monoamine oxidase A which was not completely reverserved after 24 hr of dialysis after po administration to rat (brain). The class given is organism-based. Conditions: in vivo.

pIC50: −log10 of the molar value.

For the molecule `Cc1ccc2c(c1)C(=O)c1ccc(C3=NCCN3)cc1S2(=O)=O`, the inhibition at 10 µM in series [1] stood at 0%. Besides, the pIC50 in [2] was 7.70. The molecule further returned a Reversible in series [3] of 26%.
In the case of `CC(C)c1ccc2c(c1)C(=O)c1ccc(C3=NCCN3)cc1S2(=O)=O`, in series [4], the inhibition at 0.1 µM amounted to 0%. Further, the pIC50 in [2] is 7.30. The Reversible in [3] worked out at 40%.
For `c1ccc2c(c1)Cc1cc(C3=NCCN3)ccc1-2`, the values for the inhibition at 1 µM in series [5] and in series [6] were 59% and 11%, respectively.
As to `O=S1(=O)c2ccccc2C(O)c2ccc(C3=NCCN3)cc21` (stereo not drawn), the inhibition at 1 µM in series [5] amounted to 20%; in [6], 10%.
Consider `CCCOc1ccc2sc3cc(-c4nnc(C)o4)ccc3c(=O)c2c1`, for which the pIC50 is 6.00 in series [7] and 7.22 in [2]. This molecule came in with a Reversible in series [3] of 10%.
As for `CC(C)c1ccc2c(c1)C(=O)c1ccc(-c3nnn(C)n3)cc1S2(=O)=O`, in [4], the inhibition at 0.1 µM was -30%. Besides, the pIC50 in series [2] is 8.30. Moreover, the Reversible in series [3] was 0%.
For `CCOc1ccc2c(c1)C(=O)c1ccc(C3=NCCN3)cc1S2(=O)=O`, the inhibition at 1 µM in series [6] was found to be 12%. This molecule also had a pIC50 in series [2] of 8.15. In [3], this molecule returned a Reversible of 4%.
For the molecule `Cn1nnc(-c2ccc3c(=O)c4cc(OCCO)ccc4oc3c2)n1`, the Inhibition in series [8] was 21%. In series [5], the inhibition at 1 µM was 64%.
As for `COc1ccc2c(c1)C(=O)c1ccc(-c3nnn(C)n3)cc1S2(=O)=O`, the pIC50 was 7.22 in series [7] and 8.70 in series [2]. In addition, the Reversible in [3] is reported as 29%.
Consider `CCn1nnc(-c2ccc3c(=O)c4cc(O)ccc4oc3c2)n1`, for which the pIC50 in [7] is 7.00; in series [2], 5.70.
Regarding `CN1CCN=C1c1ccc2c(c1)S(=O)(=O)c1ccccc1C2=O`, the inhibition at 1 µM in series [5] amounted to 27%; in series [6], 18%. Moreover, the Inhibition in series [6] (1 µM) is on record as 11%.
On to `O=C1c2cc(N3CCOCC3)ccc2S(=O)(=O)c2cc(C3=NCCN3)ccc21`, for which, in series [6], the inhibition at 1 µM stood at 4%. Also, the pIC50 in series [2] is 8.00.
For `O=c1c2ccccc2sc2cc(C3=NCCN3)ccc12`, the inhibition at 1 µM in [6] is 14%. The pIC50 in series [2] is 6.00.
On to `CC(C)c1ccc2sc3cc(-c4nn[nH]n4)ccc3c(=O)c2c1`, for which the inhibition at 1 µM came out at 24% in series [5] and 5% in series [6].
In the case of `CCn1nnc(-c2ccc3c(c2)S(=O)(=O)c2ccccc2C3=O)n1`, the results for the inhibition at 1 µM in [5] and in series [6] were 36% and 45%, respectively.
For the molecule `O=C1c2ccccc2S(=O)(=O)c2c1cccc2C1=NCCN1`, the inhibition at 1 µM was -5% in series [5] and -6% in series [6].
With `COc1nnc(-c2ccc3c(c2)S(=O)(=O)c2ccccc2C3=O)o1`, the inhibition at 1 µM in [6] came to 14%. The same molecule showed a pIC50 in series [2] of 7.10.
`O=C1c2ccccc2S(=O)(=O)c2cc(-c3nn[nH]n3)ccc21` [DOXANTRAZOLE]: the figures for the inhibition at 10 µM in [1] and in series [9] were 1% and 9%, respectively.
For the molecule `CC(=O)N1CCN=C1c1ccc2c(c1)S(=O)(=O)c1ccc(F)cc1C2=O`, the Inhibition in series [8] was -11%; in [10] it was 4%.
With `O=S1(=O)c2ccccc2-c2cc(C3=NCCN3)ccc21`, the results for the inhibition at 1 µM in series [5] and in series [6] were 41% and 16%, respectively.
`O=C1c2cc(C3=NCCN3)ccc2S(=O)(=O)c2cc(C3=NCCN3)ccc21`: the inhibition at 1 µM in series [5] turned out to be 46%; in [6], 3%.
In the case of `O=S1(=O)c2ccccc2Oc2ccc(C3=NCCN3)cc21`, the Inhibition in series [8] came to 59%. In addition, the pIC50 in series [2] was 7.40. Further, the Reversible in [3] is given as 16%.
As to `CCNc1ccc2c(c1)C(=O)c1ccc(C3=NCCN3)cc1S2(=O)=O`, the Reversible in series [11] was 0%. Besides, the inhibition at 1 µM in series [6] worked out at 0%. The pIC50 in [2] is 8.00.
`CNc1ccc2c(c1)C(=O)c1ccc(C3=NCCN3)cc1S2(=O)=O` showed a pIC50 in series [2] of 7.64. In [3], the Reversible came to 8%.
For `Cn1nnc(-c2ccc3c(c2)S(=O)(=O)c2ccccc2C3=O)n1`, the inhibition at 1 µM in [6] is 10%. Besides, the pIC50 in [2] is 8.00. Moreover, the Reversible in series [3] is on record as 100%.
`O=S1(=O)c2ccccc2Nc2cc(C3=NCCN3)ccc21`: the inhibition at 1 µM was 23% in series [5] and 12% in [6].
The like results for `Cc1ccc2c(c1)S(=O)(=O)c1cc(C3=NCCN3)ccc1C2=O` were, in that order, 53% and 5%.
The like results for `c1cc2c3c([nH]c2cc1C1=NCCN1)CCCC3` were, in that order, 20% and 9%.
As to `Cc1nc(-c2ccc3c(c2)S(=O)(=O)c2ccccc2O3)no1`, the inhibition at 1 µM in series [5] was 98%; in [6], 17%.
With `c1ccc(Cn2c3ccccc3c3cc(C4=NCCN4)ccc32)cc1`, the inhibition at 10 µM in series [1] worked out at 61%; in series [9] it was 20%.
As to `Cc1nc(-c2ccc3c(c2)Sc2ccccc2O3)no1`, in series [6], the inhibition at 1 µM was 14%. In series [2], the pIC50 was 6.70.
In the case of `O=C1c2ccc(C3=NCCN3)cc2S(=O)(=O)c2cc(C(F)(F)F)ccc21`, the results for the inhibition at 1 µM in [5] and in series [6] were 12% and 10%, respectively.
`c1cc2c(cc1C1=NCCN1)Sc1cc(C3=NCCN3)ccc1O2`: the pIC50 in series [7] is 5.00; in series [2], 6.00.
For `O=c1c2ccccc2sc2c(C3=NCCN3)cccc12`, the results for the inhibition at 1 µM in series [5] and in series [6] were 7% and 10%, respectively.
With `O=C1c2ccccc2S(=O)(=O)c2cc(C3=NCCCN3)ccc21`, the inhibition at 1 µM turned out to be 37% in series [5] and 5% in series [6].
Turning to `C=CCNc1ccc2c(c1)C(=O)c1ccc(C3=NCCN3)cc1S2(=O)=O`, the inhibition at 1 µM in series [6] was determined as 12%. Also, in series [2], the pIC50 is 8.05. For the same molecule, the Reversible in series [3] worked out at 5%.
Regarding `CC1CN=C(c2ccc3c(c2)S(=O)(=O)c2ccccc2C3=O)N1` (stereo not drawn), the inhibition at 10 µM was found to be 49% in [1] and 36% in series [9].
With `c1ccc2c(c1)Oc1ccc(C3=NCCN3)cc1S2`, the pIC50 is 5.00 in series [7] and 7.00 in series [2]. In [3], this molecule showed a Reversible of 46%.
`CCc1nnc(-c2ccc3c(c2)S(=O)(=O)c2ccccc2C3=O)o1`: the inhibition at 1 µM in [6] came out at 23%. The molecule also gave a pIC50 in [2] of 6.30.
As for `COc1ccc2c(c1)C(=O)c1ccc(C3=NCCN3)cc1S2(=O)=O`, in [6], the inhibition at 1 µM came out at 33%. This molecule also had a pIC50 in series [2] of 8.00. In series [3], the Reversible is given as 5%.
Turning to `O=C1c2cc(F)ccc2S(=O)(=O)c2cc(C3=NCCN3)ccc21`, the inhibition at 1 µM in series [6] came to 12%. For the same molecule, the pIC50 in [2] was 6.70. Further, the Reversible in series [3] amounted to 62%.
On to `COc1ccc2c(c1)C(=O)c1ccc(-c3nnc(C)o3)cc1S2(=O)=O`, for which the results for the pIC50 in series [7] and in series [2] were 7.00 and 9.00, respectively. Also, the Reversible in series [3] was found to be 14%.
Take `O=S1(=O)c2ccccc2-c2cc(-c3nn[nH]n3)ccc21`: the inhibition at 1 µM in series [5] was determined as 9%; in series [6], 0%.
For `[O-][S+]1c2ccccc2Sc2ccc(C3=NCCN3)cc21` (stereo not drawn) the same measures were 14% and 14%.
The like results for `Cc1ccc(C)c2c1[nH]c1ccc(C3=NCCN3)cc12` were, in that order, 62% and 10%.
Consider `NCCNc1ccc2c(c1)C(=O)c1ccc(C3=NCCN3)cc1S2(=O)=O`, for which the Reversible in [11] was 20%. Also, the inhibition at 1 µM in series [6] amounted to 11%. For the same molecule, the pIC50 in series [2] is 6.52.

The record behind these values is ChEMBL document CHEMBL1129565, “Selective inhibitors of monoamine oxidase. 3. Structure-activity relationship of tricyclics bearing imidazoline, oxadiazole, or tetrazole groups” (J Med Chem, 1996).
